Assay results as given in the array DNA melting data of Ke et al. (doi:10.1101/2024.01.08.574731).

What was measured:
[1] = folding enthalpy; higher = less favourable; fluorescence melt of hairpins on a sequencing array, two-state fit; conditions: sodium 0.088 M
Summary of the method: (§1)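 To match UV melts, fitted temperatures were raised by 9.35 °C. These fits were bootstrapped two-state models that gave melting temperature and folding enthalpy, combined by inverse variance over four replicates. The input was normalised Cy3 fluorescence of library hairpins with annealed Cy3 and quencher oligos on a sequenced MiSeq flow cell, imaged in 50 mM Na-HEPES pH 8.0, 25 mM NaCl in 2.5 °C steps up to 60 °C.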

[2] = melting temperature; fluorescence melt of hairpins on a sequencing array, two-state fit, raised by 9.35 °C to match UV melts; conditions: sodium 0.088 M
Summary of the method: as §1

Row | Sequence | folding enthalpy [1] | Tm [2]
1 | GCATATTCGAAAGAATGC (((..(((....)))))) | -78.2 kJ/mol | 34 °C
2 | GCATCACCGAAAGGTTGC (((..(((....)))))) | -80 kJ/mol | 37.4 °C
3 | GCATCCCGAAAGGGTGC (((.(((....)))))) | -64.7 kJ/mol | 61.5 °C
4 | GCATCCCGAAAGGGTTGC (((.(((....))).))) | -126 kJ/mol | 60.1 °C
5 | GCATCCGAAAGGACTTGC ((((((....)))..))) | -81.3 kJ/mol | 32.9 °C
6 | GCATCGACGAAAGTCTGC (((..(((....)))))) | -65.9 kJ/mol | 33.6 °C
7 | GCATCGCCGAAAGGCTGC (((..(((....)))))) | -59 kJ/mol | 43.4 °C
8 | GCATCGCGAAAGCCACGC ((.(.((....)).).)) | -42.7 kJ/mol | 26.5 °C
9 | GCATCGCGAAAGCGACGC ((.((((....)))).)) | -89.7 kJ/mol | 63.9 °C
10 | GCATCGCGAAAGCGCAGC ((..(((....)))..)) | -52.7 kJ/mol | 39.9 °C
11 | GCATCGCGAAAGCGTGC (((.(((....)))))) | -82.5 kJ/mol | 63.8 °C
12 | GCATCGCGAAAGCGTTGC (((.(((....))).))) | -185 kJ/mol | 58.5 °C
13 | GCATCGCGAAAGCTAGGC ((.(.((....)).).)) | -58.5 kJ/mol | 42.8 °C
14 | GCATCGCGAAAGCTATGC ((((.((....)).)))) | -101 kJ/mol | 59 °C
15 | GCATCGGGAAACCGGTGC (((.(((....))).))) | -186 kJ/mol | 59.1 °C
16 | GCATCGTCGAAAGACTGC (((..(((....)))))) | -66.1 kJ/mol | 36.8 °C
17 | GCATCTCCGAAAGGATGC (((..(((....)))))) | -120 kJ/mol | 46.1 °C
18 | GCATCTCGAAAGAGGTGC (((.(((....))).))) | -156 kJ/mol | 59.8 °C
19 | GCATGACCGAAAGGTTGC (((..(((....)))))) | -77.9 kJ/mol | 41.5 °C
20 | GCATGACGAAAGTCGTGC (((.(((....))).))) | -176 kJ/mol | 63.6 °C
21 | GCATGACGAAAGTCTGC (((.(((....)))))) | -122 kJ/mol | 53.9 °C
22 | GCATGAGGAAACTCACGC ((.((((....)))).)) | -117 kJ/mol | 41.3 °C
23 | GCATGCCGAAAGGCTGC (((.(((....)))))) | -90.4 kJ/mol | 65.7 °C

Row | Sequence | folding enthalpy [1] | Tm [2]
24 | GCATGCGAAAGCAAATGC ((((((....)))..))) | -104 kJ/mol | 52.6 °C
25 | GCATGCGAAAGCATATGC ((((((....)))..))) | -83.9 kJ/mol | 50.1 °C
26 | GCATGCGAAAGCATTTGC ((((((....)))..))) | -60.3 kJ/mol | 42.3 °C
27 | GCATGCGGAAACGTGTGC (((..((....))..))) | -158 kJ/mol | 50.4 °C
28 | GCATGGCGAAAGCCTTGC (((.(((....))).))) | -148 kJ/mol | 60.8 °C
29 | GCATGGCGAAAGCGATGC ((((.((....)).)))) | -92.1 kJ/mol | 64.2 °C
30 | GCATGGGGAAACCCATAC (.(((((....))))).) | -65.1 kJ/mol | 36.5 °C
31 | GCATGGGGAAACCTATGC ((((.((....)).)))) | -165 kJ/mol | 50.8 °C
32 | GCATGTGCGAAAGCATGC (((..(((....)))))) | -76.4 kJ/mol | 52.2 °C
33 | GCATGTTCGAAAGAATGC (((..(((....)))))) | -100 kJ/mol | 30.8 °C
34 | GCATTAGCGAAAGCTTGC (((..(((....)))))) | -75.9 kJ/mol | 40 °C
35 | GCATTAGGAAACTAATGC (((((((....))))))) | -186 kJ/mol | 55.6 °C
36 | GCATTCCGAAAGGATGC (((.(((....)))))) | -129 kJ/mol | 53.7 °C
37 | GCATTCGAAAGAACTGC ((((((....))).))) | -118 kJ/mol | 34.9 °C
38 | GCATTCGAAAGAATCTGC ((((((....)))..))) | -90 kJ/mol | 34.5 °C
39 | GCATTCGAAAGAATTGC ((((((....))).))) | -81.5 kJ/mol | 41.1 °C
40 | GCATTGAAAAATGC (((((....))))) | -131 kJ/mol | 49.2 °C
41 | GCATTGACGAAAGTCTGC (((..(((....)))))) | -69 kJ/mol | 38.9 °C
42 | GCATTGCGAAAGCAAAGC ((.((((....)))).)) | -78 kJ/mol | 58 °C
43 | GCATTGCGAAAGCAACGC ((.((((....)))).)) | -112 kJ/mol | 60.4 °C
44 | GCATTGCGAAAGCAGGGC ((..(((....)))..)) | -86.7 kJ/mol | 51 °C
45 | GCATTGCGAAAGCATAGC ((..(((....)))..)) | -79.5 kJ/mol | 48.8 °C
46 | GCATTGCGAAAGCATGC (((.(((....)))))) | -143 kJ/mol | 55.7 °C

Row | Sequence | folding enthalpy [1] | Tm [2]
47 | GCATTGCGAAAGCCATGC ((((.((....)).)))) | -122 kJ/mol | 58.4 °C
48 | GCATTGCGAAAGCGTTGC (((..((....))..))) | -91.5 kJ/mol | 47.5 °C
49 | GCATTGCGAAAGCTAGGC ((.(.((....)).).)) | -75.1 kJ/mol | 48.7 °C
50 | GCATTGGAAACAATGC ((((((....)))))) | -165 kJ/mol | 57.7 °C
51 | GCATTGGGAAACTAATGC (((((.(....).))))) | -136 kJ/mol | 46.7 °C
52 | GCATTTGGAAACAAATGC (((((((....))))))) | -195 kJ/mol | 60 °C
53 | GCATTTGGAAACAGATGC ((((.((....)).)))) | -140 kJ/mol | 44 °C
54 | GCCAAACGAAAGTTAGGC (((.(((....))).))) | -123 kJ/mol | 54.9 °C
55 | GCCAAATCGAAAGATGGC (((..(((....)))))) | -114 kJ/mol | 47.4 °C
56 | GCCAACCGAAAGGTCGGC (((.(((....))).))) | -168 kJ/mol | 59.4 °C
57 | GCCAACCGAAAGGTGGC (((.(((....)))))) | -95.9 kJ/mol | 67.4 °C
58 | GCCAACGAAAGTTCCGGC ((((((....)))..))) | -86.2 kJ/mol | 36.3 °C
59 | GCCAACGAAAGTTCGGGC ((((((....)))..))) | -126 kJ/mol | 43.8 °C
60 | GCCAACGAAAGTTGGGGC ((((((....)))..))) | -64.1 kJ/mol | 65.4 °C
61 | GCCAACGAAAGTTTCGGC ((((((....)))..))) | -77 kJ/mol | 39 °C
62 | GCCAACGAAAGTTTGGC ((((((....))).))) | -143 kJ/mol | 54.6 °C
63 | GCCAACGCGAAAGCGGGC (((..(((....)))))) | -68.6 kJ/mol | 63.4 °C
64 | GCCAACGGAAACGTTAGC ((.((((....)))).)) | -98.7 kJ/mol | 40 °C
65 | GCCAAGCGAAAGCACGGC (((..((....))..))) | -127 kJ/mol | 57.4 °C
66 | GCCAAGCGAAAGCATAGC ((.(.((....)).).)) | -54.1 kJ/mol | 30.7 °C
67 | GCCAAGCGAAAGCATCGC ((.(.((....)).).)) | -28.5 kJ/mol | 31.2 °C
68 | GCCAAGCGAAAGCCTTGC ((.(.((....)).).)) | -56.8 kJ/mol | 33.9 °C
